An excerpt weighted towards active compounds, which were near 3.7% of everything screened.
KCNK3 inh: human KCNK3 channel inhibition, primary screen; 340,000 compounds, 0.84% hits; O14649; B-score at 10 µM; AID 602410; CHO-KCNK3 thallium flux, FluxOR fluorescence; hits give low values;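 active means B-score under library mean minus 4 SD, starting fluorescence ratio at most library mean plus 5 SD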;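 further: more negative B-score means stronger inhibition of thallium flux through KCNK3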
Target sequence (O14649 whole entry, looked up): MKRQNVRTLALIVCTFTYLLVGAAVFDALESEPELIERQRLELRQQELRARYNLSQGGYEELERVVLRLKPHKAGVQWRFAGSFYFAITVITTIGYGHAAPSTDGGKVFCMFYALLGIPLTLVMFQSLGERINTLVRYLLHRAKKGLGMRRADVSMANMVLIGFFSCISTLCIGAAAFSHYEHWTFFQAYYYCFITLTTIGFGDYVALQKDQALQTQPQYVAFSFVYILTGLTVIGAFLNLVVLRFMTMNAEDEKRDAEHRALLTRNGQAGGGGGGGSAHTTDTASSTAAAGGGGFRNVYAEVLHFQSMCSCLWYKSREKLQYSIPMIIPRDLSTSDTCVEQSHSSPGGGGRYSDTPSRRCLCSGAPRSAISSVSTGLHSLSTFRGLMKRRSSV
KCNK9 inh: blocks the human KCNK9 two-pore domain potassium channel; Q9NPC2; HEK293 KCNK9, FluxOR thallium flux fluorescence; hits give low values; B-score at 10 µM; 310,000 compounds, 1.2% hits; AID 488922;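 active means ratio B-score over 3 SD below the library mean, with starting fluorescence within 5 SD of its mean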;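 further: negative B-score means less thallium flux so channel inhibition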
hERG protect: compounds protecting human hERG from proarrhythmic drug block. CHO-hERG, FluxOR thallium flux, dofetilide IC70 present. activation (rescue from dofetilide block), less the hit threshold, % at 10 µM. 310,000 compounds, 0.51% hits. AID 1511;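 active means activation above the mean of controls blocked by dofetilide plus 5 SD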;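 further: thallium influx through hERG after potassium depolarization seen as dye fluorescence rise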
KCNQ1 act: potentiates or activates the human KCNQ1 potassium channel. CHO-K1 KCNQ1, thallium flux FluxOR fluorescence; hits give high values. 310,000 compounds, 0.35% hits. B-score at 10 µM;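 active means fluorescence ratio B-score, a plate-corrected score, at least three library SD, with initial intensity B-score within 5 SD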
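Test system: CHO-K1 cells stably expressing KCNQ1 / Medium: assay buffer / Also added: depolarizing K+/Tl+ stimulus, K2SO4 and Tl2SO4 each 12.5 mM in 5x stock / Incubation: 90 min dye loading and 20 min compound exposure, both at room temperature / Signal: thallium influx via FluxOR fluorescence, kinetic imaging / Evaluation: B score of baseline-normalized fluorescence ratio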
KCNQ1 block: human KCNQ1 channel inhibition | P51787 | CHO-K1 KCNQ1, FluxOR thallium flux fluorescence; hits give high values | B-score at 10 µM | 310,000 compounds, 1.3% hits | AID 2642;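 active means compounds whose thallium flux B-score, printed positive for inhibition, exceeds three library SD while starting fluorescence stays within three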;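 further: channel opened by potassium depolarization with thallium stimulus after 20 min compound exposure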
Kir21 block: blocks the mouse Kir2.1 inward-rectifier potassium channel | 310,000 compounds, 0.85% hits | B-score at 10 µM | AID 1672 | P35561 | HEK293-Kir2.1, FluxOR thallium flux fluorescence; hits give low values;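 active means fluorescence ratio B-score at or below minus 3 SD of library scores, with starting-brightness B-score within 2 SD, cut at about -4.2 in these data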;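 further: channel flux triggered by added potassium and thallium sulfate stimulus; B-score of peak minus minimum fluorescence over baseline after thallium stimulus; more negative B-score means stronger Kir2.1 block with less thallium influx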
KCNK9 block conf: confirmation of human KCNK9 potassium channel inhibitors; HEK293 KCNK9 cells, FluxOR thallium flux fluorescence; 4,900 compounds, 43% hits; inhibition, % at 10 µM; shares compounds with KCNK9 inh;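 active means thallium signal inhibited by more than 5 SD of the compound-free buffer control wells, on both duplicate plates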
Kir2-1 spec: mouse Kir2.1 off-target activity of KCNK9 modulators. shares compounds with KCNK9 inh. Kir2.1 cells, FluxOR thallium flux fluorescence. inhibition, % at 10 µM. 4,900 compounds, 4% hits. AID 492993;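 active means thallium signal drop more than 5 SD beyond the mean of the no-compound control wells, seen in both duplicate plates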;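 further: signal is fluorescence rise after thallium addition divided by baseline fluorescence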
KCNK9 uninduced: non-induced cell nonspecific activity of KCNK9 modulators; inhibition, % at 10 µM; 4,900 compounds, 40% hits; non-induced KCNK9-HEK293, FluxOR thallium flux; shares compounds with KCNK9 inh;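 active means thallium signal drop beyond 5 SD of the untreated control mean, on both duplicate plates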
Hits are given with their value; – = inactive; · = not tested or not shown.

SMILES | KCNK3 inh | KCNK9 inh | hERG protect | KCNQ1 act | KCNQ1 block | Kir21 block | KCNK9 block conf | Kir2-1 spec | KCNK9 uninduced
Cn1nc(-c2ccccc2)c(C(O)c2ccccc2C(F)(F)F)c1Cl (stereo unspecified) | – | – | – | – | – | – | · | · | ·
CC(C)(C)c1ccc(Cn2cnc(-c3ccc([N+](=O)[O-])cc3)c2)cc1 | – | – | – | – | – | – | – | – | –
CCOC(=O)Cn1cnc2scc(-c3ccccc3)c2c1=O | – | – | – | – | – | – | · | · | ·
CC1(C)CC(=O)c2c(O)cc(OCc3ccc(Br)cc3)cc2O1 | – | -8.4 | – | – | – | – | 73% | – | 42%
CN1C(=O)C2(Nc3ccccc3-c3nc4ccccc4n32)c2ccccc21 (stereo unspecified) | – | – | – | – | – | – | · | · | ·
Oc1ccc(C[C@H]2CNC(=S)N2CC2CCCN2C[C@H](Cc2ccc(O)cc2)N2C[C@H](Cc3ccccc3)N(CC3CCCCCC3)C2=S)cc1 (stereo partly specified) | – | · | · | · | · | · | · | · | ·
Cc1ccc(NNC(=O)c2cc(C(C)(C)C)nn2Cc2ccccc2)cc1 | – | – | – | – | – | – | · | · | ·
CC1Cc2ccccc2N1S(=O)(=O)c1cccc(C(=O)NCCCO)c1 (stereo unspecified) | – | – | – | – | – | – | · | · | ·
CC1(C)CC2(CCO1)OC(=O)CC2C(=O)NCc1ccccc1 (stereo unspecified) | – | – | – | – | – | – | · | · | ·
Cc1cccc(NC(=O)CSCC(=O)N(C)Cc2c(F)cccc2Cl)c1 | – | – | – | – | – | – | – | – | –
C=CCOC(=O)C1=C(C)NC(SCC(N)=O)=C(C#N)C1c1ccc(C)cc1 (stereo unspecified) | – | – | – | – | – | – | · | · | ·
Cn1c(NC(=O)c2ccccc2)cc(=O)n(C)c1=O | – | – | – | – | – | – | · | · | ·
O=C(CC(Nc1ccc(F)cc1)c1ccccc1)c1ccccc1 (stereo unspecified) | – | -11 | – | – | – | – | – | – | –
Clc1ccccc1OCCN1CCC(Cc2ccccc2)CC1 | – | – | – | – | – | – | – | – | –
CN(Cc1ccccc1)C(NC(=O)c1ccccc1)C(Cl)(Cl)Cl (stereo unspecified) | – | – | – | – | – | – | – | – | 41.0%
CC(C)CC(=O)C1CCCN(C(=O)c2ccc3oc(Cc4ccccc4)nc3c2)C1 (stereo unspecified) | – | – | – | – | – | – | – | – | –
COc1cc(/C=C2\COC/C(=C\c3ccc(O)c(OC)c3)C2=O)ccc1O | – | – | – | – | – | – | · | · | ·
CC(=O)Nc1cccc(OCC(=O)Nc2cccc(S(=O)(=O)N3CCCC3)c2)c1 | – | · | · | · | · | · | · | · | ·
O=C(CN1CCCCCCC1)N/N=C/c1ccc(F)c(F)c1 | – | – | – | – | – | – | · | · | ·
Cc1ccc(S(=O)(=O)NN2C(=O)/C(=C/c3ccccn3)SC2=S)cc1 | – | – | – | – | – | – | · | · | ·
O=C(Nc1cccc(-c2nc3ccccc3s2)c1)c1cccs1 | – | -10.2 | – | – | – | – | 49.0% | – | 25.5%
NNC(=O)c1cc2nc(-c3cccs3)cc(C(F)(F)F)n2n1 | – | – | – | – | – | – | · | · | ·
C=CCOc1ccc(/C=C2\SC(=S)N(NS(=O)(=O)c3ccccc3)C2=O)cc1 | – | – | – | 15 | – | – | – | – | –
NC1=NC(=O)/C(=C\c2ccsc2)S1 | – | – | – | – | – | – | · | · | ·
CN(C(=O)c1ccco1)c1nnc(C23CC4CC(CC(C4)C2)C3)s1 | – | – | – | – | – | – | · | · | ·
SMILES | KCNK3 inh | KCNK9 inh | hERG protect | KCNQ1 act | KCNQ1 block | Kir21 block | KCNK9 block conf | Kir2-1 spec | KCNK9 uninduced
O=C(COC(=O)c1ccccc1NC(=O)c1ccccc1)c1cccc([N+](=O)[O-])c1 | – | -13.6 | – | – | – | – | 69.0% | – | 32.5%
CC(C)OC(=O)/C(=C\c1cccnc1)NC(=O)c1ccccc1 | – | – | – | – | – | – | · | · | ·
COc1cc(CN(C)CC2CCCN(CCc3cccc(C(F)(F)F)c3)C2)ccc1O (stereo unspecified) | – | – | – | – | – | – | · | · | ·
O=c1sc2ccccc2n1CCOc1ccccc1 | – | – | – | – | – | – | · | · | ·
COc1ccccc1N1CCN(C(=O)CSc2ncccc2-c2nc3ccccc3[nH]2)CC1 | – | – | – | – | – | – | · | · | ·
CCn1cc(C(=O)N[C@H](C(=O)NCCCO)C(C)C)c(=O)c2cc3c(cc21)OCO3 | – | – | – | – | – | – | · | · | ·
O=C(Cc1c(F)cccc1Cl)Nc1nc2ccccc2s1 | – | -13.3 | – | – | – | – | – | – | 49.5%
CC(=O)Nc1ccc(C=NN=C2c3ccccc3-c3ccccc32)cc1 | – | · | · | · | · | · | · | · | ·
COC(=O)c1sccc1NC(=S)N1CCN(c2ccc(F)cc2)CC1 | – | -9.7 | – | – | – | – | – | – | 32%
Cc1ccc(C)c(N2CCN(CC3CC=CCC3)CC2)c1 (stereo unspecified) | – | – | – | – | – | – | – | – | –
CC(/C=N/n1c(-c2cc(C)[nH]n2)n[nH]c1=S)=C\c1ccco1 | – | – | – | – | – | – | · | · | ·
CN(C(=O)c1cccc(NC(=O)Cc2ccc(NC(=O)C3CCCN(C(=O)C4CCC4)C3)cc2)c1)C1CCCCC1 (stereo unspecified) | – | · | · | · | · | · | · | · | ·
CC1(C)CC(C(CCN(Cc2ccccc2)C(=O)c2ccco2)c2ccc(F)cc2)CCO1 (stereo unspecified) | – | -10.4 | – | – | – | – | 67.0% | – | 49.5%
O=C(C1=C[C@@H](c2ccc(Br)cc2)C[C@@H](OCCCCO)O1)N1CCN(Cc2ccc3c(c2)OCO3)CC1 | – | – | – | – | – | – | · | · | ·
COC(=O)c1cc(NC(=O)C2(S(=O)(=O)c3ccc(Cl)cc3)CC2)cc(C(=O)OC)c1 | – | – | – | – | – | – | · | · | ·
CC(=O)OCC(=O)[C@@]12OC(C)(C)O[C@@H]1C[C@H]1[C@@H]3C[C@H](F)C4=CC(=O)C=C[C@]4(C)[C@@]3(F)[C@@H](O)C[C@@]12C | · | – | – | – | – | – | · | · | ·
COc1ccccc1-n1c(SCc2cc(=O)oc3cc(O)ccc23)nc2ccccc2c1=O | – | -8.3 | – | – | – | – | 32% | – | –
CN(CC(=O)NCCCc1ccccc1)Cc1ccc(Br)cc1 | – | – | – | – | – | – | · | · | ·
CCC(=O)NC(=S)Nc1ccc(N2CCN(C(=O)c3ccc(Cl)cc3)CC2)cc1 | – | – | – | – | – | – | · | · | ·

Screens: PubChem, Johns Hopkins Ion Channel Center
